# From ChEMBL document CHEMBL1125170, “A novel series of selective leukotriene antagonists: exploration and optimization of the acidic region in 1,6-disubstituted indoles and indazoles” (1990)
# “And” between values parts separate entries of the source, which are not always exact repeats. Equal values may be shown once.
# Columns and labels:
# [1] = species: Cavia porcellus; experiment: In vitro antagonism of 8 nM of peptidoleukotriene (LTE4) induced contraction of guinea pig tracheal spirals at 100 X E-7M concentration; type: functional, Trachea
# How it was run: (§1)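 Guinea pig tracheal spirals held at 37 °C in modified Krebs' (mM: NaCl 119, KCl 4.6, CaCl2 1.8, MgCl2 0.5, NaHCO3 24.9, NaH2PO4 1.0, glucose 11.1) plus indomethacin 5 μM, resting tension 2 g, isometric recording. After reproducible 8 nM LTE4 responses, compound added for 10 min, then rechallenged. % inhibition is adjusted for the paired vehicle tissue. At least four spirals, paired t test.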
# [2] = species: Cavia porcellus; experiment: In vitro antagonism of 8 nM of peptidoleukotriene (LTE4) induced contraction of guinea pig tracheal spirals at 1 X E-7M concentration; type: functional, Trachea; how it was run: as §1
# [3] = species: Cavia porcellus; experiment: Dissociation constant KB = [antagonist]/(dose ratio -1). KB determined in guinea pig tracheal spirals with LTE4 as agonist.; type: functional, Trachea
# How it was run: (§2)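 Isolated guinea pig tracheal strips in Krebs' buffer with indomethacin (5 μM), 37 °C, 95% O2/5% CO2, resting tension 2 g. Carbachol (30 μM) sets the maximum. Antagonist incubated 30 min, then cumulative LTE4 concentration–response curves in log increments, one curve per tissue. EC50 by linear regression, paired vehicle controls. KB = [antagonist]/(DR − 1) (Furchgott).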
# [4] = species: Cavia porcellus; experiment: In vitro antagonism of 8 nM of peptidoleukotriene (LTE4) induced contraction of guinea pig tracheal spirals at 10 X E-7M concentration; type: functional, Trachea; how it was run: as §1
# [5] = species: Cavia porcellus; experiment: In vitro antagonism of 8 nM of peptidoleukotriene (LTE4) induced contraction of guinea pig tracheal spirals at 33 X E-7M concentration; type: functional, Trachea; how it was run: as §1
# [6] = target: T1, Cysteinyl leukotriene receptor 1 (Cavia porcellus) (UniProt Q2NNR5); experiment: Dissociation constant KB = [antagonist]/(dose ratio -1).KB determined in guinea pig tracheal spirals with LTE4 as agonist; type: functional, tissue-based; settings: Trachea; how it was run: as §2
# T1 sequence (whole entry): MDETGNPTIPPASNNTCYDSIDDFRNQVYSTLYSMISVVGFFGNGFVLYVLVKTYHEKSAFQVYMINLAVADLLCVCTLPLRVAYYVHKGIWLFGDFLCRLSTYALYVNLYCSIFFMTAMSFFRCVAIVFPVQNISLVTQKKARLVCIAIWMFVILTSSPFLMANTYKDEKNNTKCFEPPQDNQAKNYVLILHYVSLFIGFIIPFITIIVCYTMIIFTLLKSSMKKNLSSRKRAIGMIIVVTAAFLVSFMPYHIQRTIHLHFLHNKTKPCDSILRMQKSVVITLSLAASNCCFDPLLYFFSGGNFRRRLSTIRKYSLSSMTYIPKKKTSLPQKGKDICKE
# [7] = species: Cavia porcellus; experiment: In vitro antagonism of 8 nM of peptidoleukotriene (LTE4) induced contraction of guinea pig tracheal spirals at 3.3 X E-7M concentration; type: functional, Trachea; how it was run: as §1
# [8] = species: Cavia porcellus; experiment: In vitro antagonism of 8 nM of peptidoleukotriene (LTE4) induced contraction of guinea pig tracheal spirals at 0.033 X E-7M concentration; type: functional, Trachea; how it was run: as §1
smiles,measurement,setting,value
CCCCC(CC)C(=O)Nc1ccc2ccn(Cc3ccc(S(=O)(=O)NC(=O)c4ccccc4)cc3)c2c1 (stereo not drawn),Antagonism,[1],37%
CCCCC(CC)C(=O)Nc1ccc2ccn(Cc3c(OC)cc(C(=O)NS(=O)(=O)c4ccccc4)cc3OC)c2c1 (stereo not drawn),Antagonism,[2],72%
same,pKB,[3],8
CCCCC(CC)C(=O)Nc1ccc2ccn(Cc3c(OC)cc(C(=O)O)cc3OC)c2c1 (stereo not drawn),Antagonism,[4],63%
COc1cc(C(=O)NS(=O)(=O)c2ccccc2C)ccc1Cn1ncc2ccc(NC(=O)OC3CCCC3)cc21,pKB,[3],10.2
CCCCC(CC)C(=O)Nc1ccc2ccn(Cc3ccc(C(=O)NS(=O)(=O)c4ccc(F)cc4)cc3OC)c2c1 (stereo not drawn),pKB,[3],7.7
CCCCC(CC)C(=O)Nc1ccc2ccn(Cc3ccc(C(=O)NS(=O)(=O)c4ccc([N+](=O)[O-])cc4)cc3OC)c2c1 (stereo not drawn),pKB,[3],7.7
CCCCC(CC)C(=O)Nc1ccc2ccn(Cc3ccc(C(=O)NS(C)(=O)=O)cc3OC)c2c1 (stereo not drawn),Antagonism,[4],100% and 60%
COc1cc(C(=O)O)ccc1Cn1ccc2ccc(NC(=O)CC3CCCC3)cc21,Antagonism,[2],34%
COc1cc(C(=O)NS(=O)(=O)c2cccs2)ccc1Cn1ccc2ccc(NC(=O)CC3CCCC3)cc21,pKB,[3],9.6
COc1cc(C(=O)NS(=O)(=O)c2ccccn2)ccc1Cn1ccc2ccc(NC(=O)CC3CCCC3)cc21,pKB,[3],8.9
CCCCC(CC)C(=O)Nc1ccc2ccn(Cc3ccc(C(=O)O)cc3F)c2c1 (stereo not drawn),Antagonism,[1],86%
CCCCC(CC)C(=O)Nc1ccc2ccn(Cc3ccc(C(=O)NS(=O)(=O)C(C)C)cc3OC)c2c1 (stereo not drawn),Antagonism,[4],47%
CCCCC(CC)C(=O)Nc1ccc2ccn(Cc3ccc(/C=C/C(=O)O)cc3OC)c2c1 (stereo not drawn),Antagonism,[1],31%
COc1cc(-c2nn[nH]n2)ccc1Cn1ccc2ccc(NC(=O)OC3CCCC3)cc21,pKB,[3],7.6
same,Antagonism,[4],62%
COc1cc(C(=O)NS(=O)(=O)c2ccccc2N)ccc1Cn1ccc2ccc(NC(=O)CC3CCCC3)cc21,pKB,[3],9.9
CCCCC(CC)C(=O)Nc1ccc2ccn(Cc3ccc(C(=O)Nc4nn[nH]n4)cc3OC)c2c1 (stereo not drawn),Antagonism,[1],62%
same,Antagonism,[4],20%
CCCCC(CC)C(=O)Nc1ccc2ccn(Cc3ccc(C(=O)NS(=O)(=O)c4ccc(Cl)cc4)cc3OC)c2c1 (stereo not drawn),pKB,[3],7.8
CCCCC(CC)C(=O)Nc1ccc2ccn(Cc3ccc(C(=O)NS(=O)(=O)c4ccccc4)cc3)c2c1 (stereo not drawn),Antagonism,[2],42%
same,pKB,[3],6.8
CCCCC(CC)C(=O)Nc1ccc2ccn(Cc3ccc(C(=O)O)cc3OC)c2c1 (stereo not drawn),Antagonism,[5],100%
same,pKB,[6],6.6
same,Antagonism,[4],59%
CCCCC(CC)C(=O)Nc1ccc2ccn(Cc3ccc(C(=O)NCC(=O)O)cc3OC)c2c1 (stereo not drawn),Antagonism,[1],43%
CCCCC(CC)C(=O)Nc1ccc2ccn(Cc3ccc(C(=O)O)c(OC)c3)c2c1 (stereo not drawn),Antagonism,[4],15%
CCCCC(CC)C(=O)Nc1ccc2ccn(Cc3ccc(C(=O)O)cc3C)c2c1 (stereo not drawn),Antagonism,[5],21%
same,Antagonism,[1],91%
COc1cc(C(=O)NS(=O)(=O)c2cc(C)ccc2C)ccc1Cn1ccc2ccc(NC(=O)CC3CCCC3)cc21,pKB,[3],8.4
COc1cc(C(=O)NS(=O)(=O)c2ccccc2Cl)ccc1Cn1ccc2ccc(NC(=O)CC3CCCC3)cc21,pKB,[3],9.8
COc1cc(C(=O)NS(=O)(=O)c2c(C)cccc2Cl)ccc1Cn1ccc2ccc(NC(=O)CC3CCCC3)cc21,pKB,[3],8.8
CCCCC(CC)C(=O)Nc1ccc2ccn(Cc3ccc(C(=O)O)cc3Cl)c2c1 (stereo not drawn),Antagonism,[1],44%
CCCCC(CC)C(=O)Nc1ccc2ccn(Cc3ccc(C(=O)CS(=O)(=O)c4ccccc4)cc3OC)c2c1 (stereo not drawn),Antagonism,[4],59%
CCCCOC(=O)Nc1ccc2ccn(Cc3ccc(-c4nn[nH]n4)cc3OC)c2c1,pKB,[3],7.2
same,Antagonism,[4],68%
CCCCC(CC)C(=O)Nc1ccc2ccn(Cc3ccc(C(=O)C(C#N)S(=O)(=O)c4ccccc4)cc3OC)c2c1 (stereo not drawn),Antagonism,[2],73%
same,pKB,[3],8.1
CCCCC(CC)C(=O)Nc1ccc2ccn(Cc3ccc(-c4nn[nH]n4)cc3OC)c2c1 (stereo not drawn),Antagonism,[7],31%
same,pKB,[6],6.6
same,Antagonism,[4],50%
CCCCC(CC)C(=O)Nc1ccc2ccn(Cc3ccc(C(=O)O)c(Br)c3)c2c1 (stereo not drawn),Antagonism,[5],33%
CCCCC(CC)C(=O)Nc1ccc2ccn(Cc3ccc(C(=O)O)cc3OCCCC#N)c2c1 (stereo not drawn),Antagonism,[5],33%
same,Antagonism,[1],84%
CCCCC(CC)C(=O)Nc1ccc2ccn(Cc3ccc(C(=O)NS(=O)(=O)c4ccc(OC)cc4)cc3OC)c2c1 (stereo not drawn),pKB,[3],7.4
CCCCC(CC)C(=O)Nc1ccc2ccn(Cc3ccc(S(=O)(=O)O)cc3)c2c1 (stereo not drawn),Antagonism,[1],48%
CCCCC(CC)C(=O)Nc1ccc2ccn(Cc3ccc(C(=O)O)cc3OCCCc3nnn[nH]3)c2c1 (stereo not drawn),Antagonism,[4],32%
COc1cc(-c2nn[nH]n2)ccc1Cn1ncc2ccc(NC(=O)OC3CCCC3)cc21,Antagonism,[2],58%
same,pKB,[3],7.7
same,Antagonism,[4],100%
COc1cc(C(=O)N(C)S(=O)(=O)c2ccccc2)ccc1Cn1ccc2ccc(NC(=O)CC3CCCC3)cc21,Antagonism,[2],42%
COc1ccc(OC)c(S(=O)(=O)NC(=O)c2ccc(Cn3ccc4ccc(NC(=O)CC5CCCC5)cc43)c(OC)c2)c1,pKB,[3],9.1
CCCCOC(=O)Nc1ccc2cnn(Cc3ccc(-c4nn[nH]n4)cc3OC)c2c1,Antagonism,[7],55%
same,pKB,[3],7.1
CCCCC(CC)C(=O)Nc1ccc2ccn(Cc3ccc(OC)c(C(=O)O)c3)c2c1 (stereo not drawn),Antagonism,[1],28%
COc1cc(C(=O)NS(=O)(=O)c2ccccc2C)ccc1Cn1ncc2ccc(NC(=O)CC3CCCC3)cc21,pKB,[3],10.9
CCCCC(CC)C(=O)Nc1ccc2ccn(Cc3ccc(C(=O)O)cc3)c2c1 (stereo not drawn),Antagonism,[1],44%
CCC(C(=O)Nc1ccc2cnn(Cc3ccc(C(=O)NS(=O)(=O)c4ccccc4)cc3OC)c2c1)c1ccccc1 (stereo not drawn),Antagonism,[8],43%
CCCCC(CC)C(=O)Nc1ccc2ccn(Cc3ccc(C(=O)NS(=O)(=O)c4ccc(C)cc4)cc3OC)c2c1 (stereo not drawn),pKB,[3],8.4
CCCCC(CC)C(=O)Nc1ccc2ccn(Cc3ccc(C(=O)N[S+]([O-])c4ccccc4)cc3OC)c2c1 (stereo not drawn),Antagonism,[5],34%
CCCCC(CC)C(=O)Nc1ccc2ccn(Cc3cccc(C(=O)O)c3OC)c2c1 (stereo not drawn),Antagonism,[1],38%
CCCCOc1cc(C(=O)O)ccc1Cn1ccc2ccc(NC(=O)C(CC)CCCC)cc21 (stereo not drawn),Antagonism,[5],44%
same,Antagonism,[1],83%
CCCCC(CC)C(=O)Nc1ccc2ccn(Cc3cccc(C(=O)O)c3)c2c1 (stereo not drawn),Antagonism,[1],31%
CCCCC(CC)C(=O)Nc1ccc2ccn(Cc3ccc(C(=O)NS(=O)(=O)Cc4ccccc4)cc3OC)c2c1 (stereo not drawn),Antagonism,[1],89%
CCCCC(CC)C(=O)Nc1ccc2ccn(Cc3ccc(C(=O)NS(=O)(=O)c4ccccc4C)cc3OC)c2c1 (stereo not drawn),pKB,[3],8.9
CCCCC(CC)C(=O)Nc1ccc2cnn(Cc3ccc(-c4nn[nH]n4)cc3OC)c2c1 (stereo not drawn),pKB,[3],7.1
same,Antagonism,[4],100%
COc1cc(-c2nn[nH]n2)ccc1Cn1ccc2ccc(NC(=O)CC3CCCC3)cc21,Antagonism,[7],79%
same,Antagonism,[2],42%
same,Antagonism,[4],100%
COc1cc(C(=O)NS(=O)(=O)c2ccc3ccccc3c2)ccc1Cn1ccc2ccc(NC(=O)CC3CCCC3)cc21,pKB,[3],8.3
CCCCC(CC)C(=O)Nc1ccc2ccn(Cc3ccc(C(=O)NS(=O)(=O)c4ccccc4)c(OC)c3)c2c1 (stereo not drawn),Antagonism,[2],52%
CCCCC(CC)C(=O)Nc1ccc2ccn(Cc3ccc(C(=O)Nc4ccccc4C(=O)O)cc3OC)c2c1 (stereo not drawn),Antagonism,[1],34%
COc1cc(C(=O)NS(=O)(=O)c2ccccc2OC)ccc1Cn1ccc2ccc(NC(=O)CC3CCCC3)cc21,pKB,[3],9.7
CCCCC(CC)C(=O)Nc1ccc2ccn(Cc3ccc(C(=O)NO)cc3OC)c2c1 (stereo not drawn),Antagonism,[1],38%
CCCCCC(=O)Nc1ccc2ccn(Cc3ccc(-c4nn[nH]n4)cc3OC)c2c1,Antagonism,[5],86%
same,Antagonism,[4],32%
